Measured values reported in ChEMBL document CHEMBL1158380 (Eur J Med Chem, 2009).

Key:
MCF7 = test: Antiproliferative activity against human MCF7 cells after 48 hrs by sulforhodamine B assay; type: functional, cell-based; settings: MCF7, 48 h
Method in brief: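 MCF-7 cells from the NCI screening program, grown as monolayers in RPMI 1640 with 5% FBS at 37 °C in humidified 5% CO2. Cells were seeded 24 h before compound addition (DMSO, final 1% v/v) at varying concentrations.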

Bos taurus [1] = organism: Bos taurus; test: Displacement of [3H]colchicine from bovine brain tubulin at 5 uM by scintillation counting
Method in brief: (§1)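 Electrophoretically homogeneous bovine brain tubulin (1.0 µM, 0.1 mg/mL) in a tubulin-stabilizing buffer with 5.0 µM [3H]colchicine and compound at 1.0, 5.0 or 50 µM, final DMSO 5% (v/v). Incubation was 10 min at 37 °C. Reactions were stopped with ice water and filtered through stacked DEAE-cellulose filters. Read-out is % inhibition of colchicine binding.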

Bos taurus [2] = organism: Bos taurus; test: Displacement of [3H]colchicine from bovine brain tubulin at 50 uM by scintillation counting; method in brief: as §1
[3] = Inhibition of bovine brain tubulin by spectrophotometry; set-up: species or system Bos taurus
Method in brief: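 Assembly of electrophoretically homogeneous bovine brain tubulin at 10 µM (1.0 mg/mL) in 0.8 M monosodium glutamate pH 6.6 with 4% DMSO. Tubulin was preincubated with compound at varying concentrations for 15 min at 30 °C without GTP, chilled, then 0.4 mM GTP was added. After a jump from 0 to 30 °C, turbidity at 350 nm was followed for 20 min.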

MDA-MB-435 = test: Cytotoxicity against human MDA-MB-435 cells after 72 hrs by MTT assay; type: functional, cell-based; settings: MDA-MB-435, 72 h
Method in brief: (§2)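 Four human tumour lines (MDA/MB-435, HCT-8, SF-295, HL-60) were exposed to compound at 0.0009–5 µg/mL for 72 h. Growth was quantified by living-cell reduction of MTT to blue formazan.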

HCT-8 = test: Cytotoxicity against human HCT8 cells after 72 hrs by MTT assay; type: functional, cell-based; settings: HCT-8, 72 h; method in brief: as §2
SF-295 = test: Cytotoxicity against human SF295 cells after 72 hrs by MTT assay; type: functional, cell-based; settings: SF-295, 72 h; method in brief: as §2
HL-60 = test: Cytotoxicity against human HL60 cells after 72 hrs by MTT assay; type: functional, cell-based; settings: HL-60, 72 h; method in brief: as §2
Bos taurus [4] = organism: Bos taurus; test: Displacement of [3H]colchicine from bovine brain tubulin at 1 uM by scintillation counting

## COc1ccc(S(=O)(=O)c2cc(OC)c(OC)c(OC)c2)cc1
MCF7
  IC50: 2.6 µM
Bos taurus [1]
  Activity: 18%
Bos taurus [2]
  Activity: 53%
[3]
  IC50: > 40 µM
MDA-MB-435
  IC50: 2.32 µM
HCT-8
  IC50: 12.2 µM
SF-295
  IC50: 8.1 µM
HL-60
  IC50: 4.75 µM

## COc1ccc([S+]([O-])c2cc(OC)c(OC)c(OC)c2)cc1 (centres undefined)
MCF7
  IC50: 2.2 µM
Bos taurus [1]
  Activity: 16%
Bos taurus [2]
  Activity: 41%
[3]
  IC50: 31 µM
MDA-MB-435
  IC50: 0.28 µM
HCT-8
  IC50: 0.47 µM
SF-295
  IC50: 1.46 µM
HL-60
  IC50: 0.34 µM

## COc1ccc(Cc2cc(OC)c(OC)c(OC)c2)cc1
MCF7
  IC50: 0.13 µM
Bos taurus [1]
  Activity: 36%
Bos taurus [2]
  Activity: 83%
[3]
  IC50: 4 µM

## COc1ccc(CCc2cc(OC)c(OC)c(OC)c2)cc1
MCF7
  IC50: 0.078 µM
Bos taurus [1]
  Activity: 50%
Bos taurus [2]
  Activity: 89%
[3]
  IC50: 2.6 µM

## COc1ccc(Cc2cc(OC)c(OC)c(OC)c2)cc1O
MCF7
  IC50: 0.059 µM
Bos taurus [1]
  Activity: 44%
Bos taurus [2]
  Activity: 91%
[3]
  IC50: 2.9 µM

## COc1ccc(/C=C/c2cc(OC)c(OC)c(OC)c2)cc1O [E-COMBRETASTATIN A-4]
MCF7
  IC50: 0.0014 µM
Bos taurus [4]
  Activity: 85%

## COc1ccc(/C=C/c2cc(OC)c(OC)c(OC)c2)cc1
MCF7
  IC50: 0.0048 µM
Bos taurus [4]
  Activity: 74%
Bos taurus [1]
  Activity: 97%
[3]
  IC50: 1.1 µM

## COc1ccc(C(=O)c2cc(OC)c(OC)c(OC)c2)cc1
MCF7
  IC50: 0.16 µM
Bos taurus [1]
  Activity: 50%
Bos taurus [2]
  Activity: 95%
[3]
  IC50: 2.2 µM

## COc1ccc(Sc2cc(OC)c(OC)c(OC)c2)cc1
MCF7
  IC50: 0.016 µM
Bos taurus [4]
  Activity: 56%
Bos taurus [1]
  Activity: 89%
[3]
  IC50: 1.2 µM
MDA-MB-435
  IC50: 0.003 µM
HCT-8
  IC50: 0.04 µM
SF-295
  IC50: 0.03 µM
HL-60
  IC50: 0.003 µM

## COc1ccc(C(=O)c2cc(OC)c(OC)c(OC)c2)cc1O [PHENSTATIN]
MCF7
  IC50: 0.034 µM
Bos taurus [4]
  Activity: 70%
Bos taurus [1]
  Activity: 78%
[3]
  IC50: 0.73 µM

## COc1ccc(CCc2cc(OC)c(OC)c(OC)c2)cc1O
MCF7
  IC50: 0.013 µM
Bos taurus [4]
  Activity: 49%
Bos taurus [1]
  Activity: 67%
[3]
  IC50: 1.6 µM
